Experimental findings from ChEMBL document CHEMBL1137821, “Design of non-nucleoside inhibitors of HIV-1 reverse transcriptase with improved drug resistance properties. 1” (J Med Chem, 2004) are described below.

Assay [1] deals with T1, Human immunodeficiency virus type 1 reverse transcriptase (Human immunodeficiency virus 1, UniProt Q72547). Nature of the assay: Concentration required for 50% inhibition of human immunodeficiency virus type 1 reverse transcriptase mutant type Cys181.
The target of assay [2] is T1, Human immunodeficiency virus type 1 reverse transcriptase. Kind of assay: Concentration required for 50% inhibition of human immunodeficiency virus type 1 reverse transcriptase Ile100.
Assay [3] relates to MT4. Kind of assay: Inhibitory concentration against nevirapine resistant human immunodeficiency virus type 1 mutant type Tyr181Cys was determined in MT-4 cells. In kind it is functional, cell-based. The gist of the method: (§1)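 Whole-cell antiviral assay in MT4 cells, a human T-cell lymphotropic virus-transformed line. Cells were infected with wild-type HIV-1 strain IIIB or with nevirapine-resistant HIV-1 carrying the Tyr181Cys RT mutation. Inhibition was read by a propidium iodide-based colorimetric assay that estimates DNA content.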

Assay [4] relates to MT4. Nature of the assay: Inhibitory concentration against human immunodeficiency virus type 1 was determined in MT-4 cells. In kind it is functional, cell-based. The gist of the method:
as §1

In assay [5] the target is T1, Human immunodeficiency virus type 1 reverse transcriptase. Kind of assay: Concentration required for 50% inhibition of human immunodeficiency virus type 1 reverse transcriptase mutant type Ile100. The gist of the method: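 Inhibition of mutant HIV-1 RT enzyme, tested alongside wild-type RT; IC50 values are the mean of two independent experiments.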

The IC50 is the concentration that inhibits the measured activity by half. High values mean lower potency, low ones higher potency. Regarding `CCCc1c([S+]([O-])C2CCCCC2)c2cc(Cl)ccc2[nH]c1=O` (stereo unspecified), the half-inhibitory concentration (IC50) in assay [1] stood at 1260 nM; in assay [2] it was 2380 nM; in the assay on MT4 [3] it was 2210 nM; in the assay on MT4 [4], 240 nM.

As to `CC(C)c1c(OC2CCCCC2)c2cc(Cl)ccc2[nH]c1=O`, the IC50 amounted to 2500 nM in assay [1], 1960 nM in assay [5], 710 nM in the assay with MT4 [3] and 50 nM in the assay with MT4 [4].

Turning to `CCCc1c(OC2CCCCC2)c2cc(Cl)ccc2[nH]c1=O`, the IC50 was 1130 nM in assay [1], 1360 nM in assay [5], 600 nM in the assay on MT4 [3] and 30 nM in the assay on MT4 [4].

Regarding `CCCc1c(SC2CCCCC2)c2cc(Cl)ccc2[nH]c1=O`, the IC50 in assay [1] was 860 nM; in assay [2] it was 1610 nM; in the assay on MT4 [3], 360 nM; with MT4 [4] it was 100 nM.
